Test results as given in publication PMC7746607 (Nature, 2020).

How the values were obtained:
[1] = biological target: mouse KSR1-Nanoluc (KSR-bound MEK) (UniProt Q02750+Q61097); assay: NanoBRET in-cell steady-state competition with tram-bo tracer on KSR1-luc; assay type: binding; settings: MEK1-luc vs KSR1-luc
KSR1-luc (KSR-bound MEK) = KSR1-luc (KSR-bound MEK) (UniProt Q02750+Q61097); assay: NanoBRET washout, intracellular residence time on KSR1-luc; assay type: binding, mouse; settings: 175-minute time course, range of inhibitor concentrations, tram-bo 1 μM
Sequence of KSR1-luc (KSR-bound MEK) (Q02750 whole entry): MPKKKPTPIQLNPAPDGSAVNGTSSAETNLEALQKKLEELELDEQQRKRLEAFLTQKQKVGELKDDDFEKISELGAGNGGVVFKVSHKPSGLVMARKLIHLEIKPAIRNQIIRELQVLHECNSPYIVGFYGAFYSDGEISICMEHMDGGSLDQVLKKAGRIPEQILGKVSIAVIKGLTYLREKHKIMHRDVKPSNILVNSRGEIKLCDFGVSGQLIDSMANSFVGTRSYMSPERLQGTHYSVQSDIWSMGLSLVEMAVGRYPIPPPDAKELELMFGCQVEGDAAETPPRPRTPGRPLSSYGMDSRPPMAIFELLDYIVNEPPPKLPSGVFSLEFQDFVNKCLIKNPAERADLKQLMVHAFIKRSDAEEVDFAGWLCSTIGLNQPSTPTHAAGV
Sequence of KSR1-luc (KSR-bound MEK) (Q61097 whole entry): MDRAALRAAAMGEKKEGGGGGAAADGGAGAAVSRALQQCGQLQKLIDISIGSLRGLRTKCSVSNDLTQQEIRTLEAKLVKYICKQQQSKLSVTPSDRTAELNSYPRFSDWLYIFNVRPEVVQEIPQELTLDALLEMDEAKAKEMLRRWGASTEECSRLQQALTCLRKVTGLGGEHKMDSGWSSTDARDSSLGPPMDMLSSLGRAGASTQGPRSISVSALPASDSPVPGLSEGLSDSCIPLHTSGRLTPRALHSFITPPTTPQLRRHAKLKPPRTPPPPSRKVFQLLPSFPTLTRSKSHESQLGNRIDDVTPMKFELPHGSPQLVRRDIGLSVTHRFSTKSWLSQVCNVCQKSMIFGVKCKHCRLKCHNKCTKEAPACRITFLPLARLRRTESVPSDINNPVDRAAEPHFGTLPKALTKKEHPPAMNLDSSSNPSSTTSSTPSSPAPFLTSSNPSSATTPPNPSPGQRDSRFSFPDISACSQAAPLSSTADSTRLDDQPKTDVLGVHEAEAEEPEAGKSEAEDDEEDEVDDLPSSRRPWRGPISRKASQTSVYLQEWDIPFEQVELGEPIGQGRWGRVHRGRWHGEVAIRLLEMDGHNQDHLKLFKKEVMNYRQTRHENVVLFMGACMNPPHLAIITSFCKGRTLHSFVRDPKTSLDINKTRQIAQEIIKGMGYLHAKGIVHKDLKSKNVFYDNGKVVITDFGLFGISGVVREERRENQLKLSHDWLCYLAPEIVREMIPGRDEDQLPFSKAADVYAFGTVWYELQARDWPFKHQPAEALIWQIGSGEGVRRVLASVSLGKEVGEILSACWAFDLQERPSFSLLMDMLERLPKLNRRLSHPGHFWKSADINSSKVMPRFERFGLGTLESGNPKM

MEK1-luc = MEK1-luc (Homo sapiens, UniProt Q02750); assay: NanoBRET washout, intracellular residence time on MEK1-luc; assay type: binding; settings: 175-minute time course, tram-bo 1 μM
Sequence of MEK1-luc (Q02750 whole entry): as the sequence (Q02750 whole entry) above

RET-luc = RET-luc (Homo sapiens, UniProt P07949); assay: NanoBRET control kinase dose response, RET-luc; assay type: binding; settings: 293T cells, tram-bo or tracer K5
Sequence of RET-luc (P07949 29-1114): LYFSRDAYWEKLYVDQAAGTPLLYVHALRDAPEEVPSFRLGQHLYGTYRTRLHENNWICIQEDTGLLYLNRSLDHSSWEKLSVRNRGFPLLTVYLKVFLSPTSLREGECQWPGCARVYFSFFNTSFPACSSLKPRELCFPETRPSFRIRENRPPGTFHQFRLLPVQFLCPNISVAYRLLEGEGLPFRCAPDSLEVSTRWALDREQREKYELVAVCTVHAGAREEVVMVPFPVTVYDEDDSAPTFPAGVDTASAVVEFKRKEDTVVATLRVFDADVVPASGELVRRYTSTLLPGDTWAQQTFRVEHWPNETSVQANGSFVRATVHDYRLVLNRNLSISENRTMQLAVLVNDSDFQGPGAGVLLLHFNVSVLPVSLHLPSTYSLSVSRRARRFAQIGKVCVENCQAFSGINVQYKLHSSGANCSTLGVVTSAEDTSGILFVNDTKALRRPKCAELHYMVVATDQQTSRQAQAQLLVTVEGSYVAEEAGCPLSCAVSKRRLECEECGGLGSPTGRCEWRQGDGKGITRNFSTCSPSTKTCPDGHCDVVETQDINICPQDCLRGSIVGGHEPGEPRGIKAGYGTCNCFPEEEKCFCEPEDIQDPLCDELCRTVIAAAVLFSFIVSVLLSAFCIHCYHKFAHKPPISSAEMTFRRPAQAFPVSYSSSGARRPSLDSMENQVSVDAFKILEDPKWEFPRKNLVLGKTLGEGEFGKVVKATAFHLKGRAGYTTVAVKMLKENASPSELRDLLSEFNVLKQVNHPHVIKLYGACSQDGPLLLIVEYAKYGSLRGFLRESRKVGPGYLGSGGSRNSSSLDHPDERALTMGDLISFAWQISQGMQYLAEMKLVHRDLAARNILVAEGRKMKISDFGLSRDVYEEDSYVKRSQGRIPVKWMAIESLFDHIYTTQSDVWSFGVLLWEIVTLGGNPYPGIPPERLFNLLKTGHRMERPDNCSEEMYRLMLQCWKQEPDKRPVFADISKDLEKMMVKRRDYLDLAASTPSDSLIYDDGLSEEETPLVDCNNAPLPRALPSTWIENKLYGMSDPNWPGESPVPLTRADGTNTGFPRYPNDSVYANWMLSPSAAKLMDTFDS

SRC-luc = SRC-luc (Homo sapiens, UniProt P12931); assay: NanoBRET control kinase dose response, SRC-luc; assay type: binding; settings: 293T cells, tram-bo or tracer K4
Sequence of SRC-luc (P12931 whole entry): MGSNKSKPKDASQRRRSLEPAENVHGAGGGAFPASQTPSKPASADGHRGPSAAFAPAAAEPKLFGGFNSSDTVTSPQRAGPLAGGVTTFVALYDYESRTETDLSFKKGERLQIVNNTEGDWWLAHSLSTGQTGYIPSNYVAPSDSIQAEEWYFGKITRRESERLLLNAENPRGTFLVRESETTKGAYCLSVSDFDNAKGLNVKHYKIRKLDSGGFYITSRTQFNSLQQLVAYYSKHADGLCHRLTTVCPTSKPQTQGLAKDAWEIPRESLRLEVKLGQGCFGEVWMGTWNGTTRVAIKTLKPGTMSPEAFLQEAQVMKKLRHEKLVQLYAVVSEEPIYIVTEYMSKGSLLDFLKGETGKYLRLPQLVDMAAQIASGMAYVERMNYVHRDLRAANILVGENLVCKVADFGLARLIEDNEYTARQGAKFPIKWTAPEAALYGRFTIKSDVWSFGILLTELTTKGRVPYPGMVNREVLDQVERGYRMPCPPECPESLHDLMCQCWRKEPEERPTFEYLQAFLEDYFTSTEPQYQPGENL

[2] = biological target: BRAF and MEK1 interaction (Homo sapiens, UniProt Q02750); assay: IP/WB of endogenous MEK1 from HCT116 cells, BRAF pulldown; assay type: cell-based; settings: HCT116, 200 nM, 1 hour
Sequence of BRAF and MEK1 interaction (Q02750 whole entry): as the sequence (Q02750 whole entry) above
Outline: (§1)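 HCT116 cells were plated 48 h to ~70% confluency, then transfected (Lipofectamine 3000) with FLAG-KSR1 (2.3 μg, WT) or FLAG-BRAF (10 μg, WT). At 24 h cells got 0.1% DMSO or 200 nM test compound for 1 h, then were lysed in NP-40 buffer on ice for 30 min. 250 μg lysate was rotated 4 h at 4 °C with anti-MEK1/Protein A resin, with an IgG control. Anti-FLAG immunoblot; three independent experiments.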

[3] = biological target: KSR1 and MEK1 interaction (UniProt Q02750+Q61097); assay type: cell-based, mouse KSR1, human HCT116 cells; settings: HCT116, wild-type KSR1, 200 nM, 1 hour
Sequence of KSR1 and MEK1 interaction (Q02750 whole entry): as above
Sequence of KSR1 and MEK1 interaction (Q61097 whole entry): as the sequence (Q61097 whole entry) above
Outline: as §1

Sequence of mouse KSR1-Nanoluc (KSR-bound MEK) (Q02750 whole entry): as the sequence (Q02750 whole entry) above
Sequence of mouse KSR1-Nanoluc (KSR-bound MEK) (Q61097 whole entry): as the sequence (Q61097 whole entry) above

Compound	difference in potency (IC50) between KSR1-luc and MEK1-luc [1]	dissociation after washout on KSR1-luc (BRET signal recovery) (KSR1-luc (KSR-bound MEK))	dissociation after washout on MEK1-luc (MEK1-luc)	dose response on RET-luc (RET-luc)	dose response on SRC-luc (SRC-luc)	co-immunoprecipitation of BRAF via endogenous MEK [2]	co-immunoprecipitation of KSR1 via endogenous MEK [3]
O=C(c1ccc(F)c(F)c1Nc1ccc(I)cc1F)N1CC(O)([C@@H]2CCCCN2)C1 [cobimetinib, Cobimetinib]	~ 20 fold	dissociated more readily	dissociated more readily				
CC(=O)Nc1cccc(-n2c(=O)n(C3CC3)c(=O)c3c(Nc4ccc(I)cc4F)n(C)c(=O)c(C)c32)c1 [trametinib, Trametinib]				no discernible dose response	no discernible dose response	diminished binding of BRAF	sustained pulldown of KSR1
